Assay outcomes deposited in PubChem by several laboratories.
Only some compounds are listed: those with a hit (about 9.6% of all), similar ones and a draw of the others.
BaF3 parental: parental Ba/F3 cell viability inhibition, counter-screen for JAK2V617F inhibitor project, murine pro-B, CellTiter-Glo luminescence. CellTiter-Glo ATP luminescence. inhibition, % at 5.6 µM. 220,000 tested, 1.1% active. AID 1486, 2009;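 active = inhibition above a per-campaign cutoff, the mean inhibition of all tested compounds plus 3 SD, cut at about 27% in these data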;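 note: 0% = DMSO wells and 100% = JAK Inhibitor I control wells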
MT stabilize HCS: microtubule stabilizers in HeLa cells, primary screen, imaging, high-content imaging; % tubulin-high responders, % at 10 µM; AID 2205, 2009; HeLa tubulin immunostaining HCS, 24 h; share of cells brighter than vehicle mean+2SD; 200,000 tested, 0.83% active;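 active = plate Z-score above 3 for both tubulin-high and condensed-nucleus cell shares, with cell loss under 80%, at 10 µM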;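 note: anti alpha tubulin signal scored within the nucleus-defined area of each cell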
Lmaj promast: Leishmania major promastigote growth inhibition, primary screen; 200,000 tested, 9% active; inhibition, % at 10 µM; Leishmania major promastigotes, resazurin fluorescence viability; in the data active = inhibition above about 50%;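 note: promastigotes grown with compound for 44 hours at 28 °C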
APP 5UTR inh: inhibitors of APP translation via 5'UTR reporter, primary screen, APP 5'UTR luciferase, SH-SY5Y cells; SH-SY5Y APP 5'UTR-luciferase reporter, luminescence; inhibition, % at 2 µM; 190,000 tested, 0.82% active;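 active = inhibition above a set limit, derived from the sample mean plus 3 SD, cut at about 45% in these data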
Ba/F3 V617F tox: reduced viability of JAK2V617F-dependent Ba/F3 cells, primary screen, JAK2V617F inhibitor project, cell-based, Ba/F3 EpoR-JAK2V617F, luminescence. ATP luminescence. inhibition, % at 5.6 µM. 220,000 tested, 1.1% active. AID 1446, 2008;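 active = inhibition above the campaign mean plus 3 SD over all tested compounds, cut at about 24% in these data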;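 note: cytokine-independent growth of Ba/F3 cells driven by EpoR plus mutant JAK2; 0% = DMSO-treated cells and 100% = JAK inhibitor I control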
b-catenin transl: modulators of beta-catenin nuclear translocation, primary screen, imaging, HeLa cells, immunofluorescence, high-content | nuclear translocation activity, % at 5 µM | 190,000 tested, 0.3% active | AID 1665, 2009;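 active = nuclear translocation activity above 50% at 5 µM, with a well cell count of 50 or more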;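 note: per-cell ratio of nuclear to cytoplasmic median beta-catenin stain intensity; plate controls were DMSO negative control for no effect and GSK-3 inhibitor IX positive control for full effect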
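System: Human HeLa cells, endogenous beta-catenin | Compound dosing: 5 µM primary, 0.02–20 µM confirmation | Timing: 24 h compound exposure at 37°C, 5% CO2 | Measured by: Fluorescence imaging of beta-catenin antibody stain plus DAPI | Read-out basis: % activation of per-cell nuclear versus cytoplasmic median beta-catenin signal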
Active calls of the source: *.

What do the screens show for `CC(C)(C)C(=O)Cn1ncc(Br)c(Br)c1=O`?
BaF3 parental: -4.9; MT stabilize HCS: 5.1; Lmaj promast: 55.8*; APP 5UTR inh: 93.7*; Ba/F3 V617F tox: 5.0; b-catenin transl: 0.4

Results for O=C(CCC1CCCN(Cc2ccc3c(c2)CCO3)C1)NCc1ccc(F)c(F)c1 (centres undefined) ?
BaF3 parental: 6.8; MT stabilize HCS: 2.6; Lmaj promast: 98.7*; APP 5UTR inh: 1.5; Ba/F3 V617F tox: -0.1; b-catenin transl: -1.2

What do the screens show for `O=C1Nc2ccc(Cl)cc2/C1=C/C1CC=CCC1` (centres undefined)?
BaF3 parental: 2.4; MT stabilize HCS: 4.0; Lmaj promast: 95.7*; APP 5UTR inh: -0.2; Ba/F3 V617F tox: -2.5; b-catenin transl: -2.3

What do the screens show for `CCOc1ccc2[nH]c(=O)c(CN(Cc3cccs3)Cc3nnnn3C(C)(C)CC)cc2c1`?
BaF3 parental: 2.7; MT stabilize HCS: 46.2; Lmaj promast: 58.9*; APP 5UTR inh: -1.6; Ba/F3 V617F tox: -1.3; b-catenin transl: 1.0

Results for Cc1ccc(NC(=O)CCN2CCN(C/C=C/c3ccccc3)CC2)cc1C ?
BaF3 parental: 6.0; MT stabilize HCS: 3.0; Lmaj promast: 87.1*; APP 5UTR inh: -8.1; Ba/F3 V617F tox: -1.5; b-catenin transl: 0.2

How did CCOC(=O)/C=C/C(=O)Nc1ccccc1C(=O)NC1CCCCC1 do in these assays?
BaF3 parental: 1.4; MT stabilize HCS: 2.7; Lmaj promast: 27.5; APP 5UTR inh: -1.8; Ba/F3 V617F tox: 0.6; b-catenin transl: -3.4

What do the screens show for `COc1cc(NC(=O)c2cccs2)c(OC)cc1NC(=O)CCC(=O)Nc1ccc2ncccc2c1`?
BaF3 parental: 0.9; MT stabilize HCS: 2.8; Lmaj promast: 3.0; APP 5UTR inh: 10.6; Ba/F3 V617F tox: 2.9; b-catenin transl: -2.8

Results for CCN(C(=O)COC(=O)CNC(=O)c1ccc(F)cc1)C1CCS(=O)(=O)C1 (centres undefined) ?
BaF3 parental: 2.8; MT stabilize HCS: 7.0; Lmaj promast: -7.7; APP 5UTR inh: -2.3; Ba/F3 V617F tox: -2.9; b-catenin transl: -1.0

Results for Oc1ccc(CN2CCN(c3ccccc3)CC2)c2cccnc12 ?
BaF3 parental: 5.3; MT stabilize HCS: 4.7; Lmaj promast: 100.3*; APP 5UTR inh: -7.2; Ba/F3 V617F tox: -0.4; b-catenin transl: -0.8

How did CN1CCc2c(sc(NC(=O)c3cc4cc([N+](=O)[O-])ccc4s3)c2C(N)=O)C1 do in these assays?
BaF3 parental: 3.0; MT stabilize HCS: 6.2; Lmaj promast: 100.5*; APP 5UTR inh: 25.7; Ba/F3 V617F tox: -1.4; b-catenin transl: 7.4

How did CCCCNC(=O)NS(=O)(=O)c1cnccc1Sc1ccc(Cl)cc1 do in these assays?
BaF3 parental: 2.5; MT stabilize HCS: 2.4; Lmaj promast: -6.3; APP 5UTR inh: -16.2; Ba/F3 V617F tox: -1.0; b-catenin transl: 0.6

How did Cc1cccc(C(=O)NC(C(=O)Nc2nc(-c3ccccn3)cs2)C(C)C)c1 (centres undefined) do in these assays?
BaF3 parental: 4.6; MT stabilize HCS: 7.6; Lmaj promast: 97.9*; APP 5UTR inh: -7.0; Ba/F3 V617F tox: 8.1; b-catenin transl: 1.4

What do the screens show for `Cc1ccc(N2C(=O)CC2(C#N)c2ccc(OCc3ccccc3)cc2)cc1` (centres undefined)?
BaF3 parental: 4.9; MT stabilize HCS: 2.5; Lmaj promast: 6.5; APP 5UTR inh: -1.8; Ba/F3 V617F tox: 1.5; b-catenin transl: 0.9

How did O=C(OCc1nc2ccccc2s1)[C@@H]1CCCN1S(=O)(=O)c1ccccc1F do in these assays?
BaF3 parental: 8.4; MT stabilize HCS: 0.9; Lmaj promast: -4.4; APP 5UTR inh: -19.3; Ba/F3 V617F tox: 1.7; b-catenin transl: 1.5

What do the screens show for `Cc1ccc(CN2CCN(Cc3cnc(N4CCOCC4)s3)CC2CCO)cc1` (centres undefined)?
BaF3 parental: 4.5; MT stabilize HCS: 2.0; Lmaj promast: -7.5; APP 5UTR inh: 11.9; Ba/F3 V617F tox: -4.6; b-catenin transl: 0.7

How did CCOC(=O)N1CCN(C(=O)C2CCN(Cc3cccc(OCc4ccccc4)c3)CC2)CC1 do in these assays?
BaF3 parental: 9.3; MT stabilize HCS: 2.1; Lmaj promast: -10.4; APP 5UTR inh: -26.9; Ba/F3 V617F tox: -3.3; b-catenin transl: -2.4
